Source: ChEMBL document CHEMBL1275298, “Synthesis and anti-inflammatory activity evaluation of some novel 6-alkoxy(phenoxy)-[1,2,4]triazolo[3,4-a]phthalazine-3-amine derivatives” (2010)
The source made the active and inactive calls. No cut-off for these calls is given here.

Experiments:
Mus musculus [1] = assay: Antiinflammatory activity in mouse assessed as inhibition of xylene-induced ear edema at 100 mg/kg, ip after 0.5 hrs relative to control; type: functional; settings: route intraperitoneal
Procedure, shortened: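 Kunming mice, 20-25 g, 10 per group. Freshly prepared DMSO solution given i.p. at 0.05 mL/20 g; vehicle-only (DMSO) controls. Xylene ear edema test run 0.5 h after dosing; mice killed 30 min after xylene, 7 mm plugs cut from treated and untreated ears, and edema taken as the plug weight difference. Reported as % edema reduction versus vehicle.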

Mus musculus [2] = assay: Antiinflammatory activity in mouse assessed as inhibition of xylene-induced ear edema at 200 mg/kg, po administered 3 hrs before xylene challenge measured after 3 hrs post dose; type: functional
Procedure, shortened: (§1)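 Kunming mice, 20-25 g, 10 per group. Compound homogenized in 0.5% CMC-Na and given orally at 0.2 mL/10 g; vehicle controls got 0.5% CMC-Na. Xylene applied 1, 2, 3, 4, 5 or 24 h after dosing (3 h for 50 and 100 mg/kg). Killed 30 min later; 7 mm ear plugs weighed, treated minus untreated. Result given as % edema reduction versus CMC-Na controls.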

Mus musculus [3] = assay: Antiinflammatory activity in mouse assessed as inhibition of xylene-induced ear edema at 200 mg/kg, po administered 24 hrs before xylene challenge measured after 3 hrs post dose; type: functional; procedure, shortened: as §1
Mus musculus [4] = assay: Antiinflammatory activity in mouse assessed as inhibition of xylene-induced ear edema at 200 mg/kg, po administered 4 hrs before xylene challenge measured after 3 hrs post dose; type: functional; procedure, shortened: as §1
Mus musculus [5] = assay: Antiinflammatory activity in mouse assessed as inhibition of xylene-induced ear edema at 200 mg/kg, po administered 2 hrs before xylene challenge measured after 3 hrs post dose; type: functional; procedure, shortened: as §1
Mus musculus [6] = assay: Antiinflammatory activity in mouse assessed as inhibition of xylene-induced ear edema at 200 mg/kg, po administered 1 hr before xylene challenge measured after 3 hrs post dose; type: functional; procedure, shortened: as §1
Mus musculus [7] = assay: Antiinflammatory activity in mouse assessed as inhibition of xylene-induced ear edema at 200 mg/kg, po administered 5 hrs before xylene challenge measured after 3 hrs post dose; type: functional; procedure, shortened: as §1
Mus musculus [8] = assay: Antiinflammatory activity in mouse assessed as inhibition of xylene-induced ear edema at 100 mg/kg, po administered 3 hrs before xylene challenge measured after 3 hrs post dose; type: functional; procedure, shortened: as §1
Mus musculus [9] = assay: Antiinflammatory activity in mouse assessed as inhibition of xylene-induced ear edema at 50 mg/kg, po administered 3 hrs before xylene challenge measured after 3 hrs post dose; type: functional; procedure, shortened: as §1
Mus musculus [10] = assay: Antiinflammatory activity in mouse assessed as inhibition of xylene-induced ear edema at 200 mg/kg, po administered 1 to 24 hrs before xylene challenge measured after 4 hrs post dose; type: functional, organism-based; design: dose 200 mg/kg; procedure, shortened: as §1

For `Nc1ccccc1Oc1nn2c(N)nnc2c2ccccc12`, the inhibition in vivo at 100 mg/kg (Mus musculus [1]) was 38.4%.

`Nc1cccc(Oc2nn3c(N)nnc3c3ccccc23)c1` was tested, and the inhibition in vivo at 100 mg/kg (Mus musculus [1]) was 68%.

With `CCCCCCOc1nn2c(N)nnc2c2ccccc12` the inhibition in vivo at 100 mg/kg (Mus musculus [1]) was 39.5%.

Work on `CCCCOc1nn2c(N)nnc2c2ccccc12` yielded an inhibition in vivo at 100 mg/kg (Mus musculus [1]) of 67.6%.

Work on `COc1ccc(Oc2nn3c(N)nnc3c3ccccc23)cc1` yielded an inhibition in vivo at 100 mg/kg (Mus musculus [1]) of 44%.

`CC(C)Cc1ccc(C(C)C(=O)O)cc1` (centres undefined) [IBUPROFEN] showed an inhibition in vivo at 200 mg/kg (Mus musculus [2]) of 64.6%, an inhibition in vivo at 200 mg/kg (Mus musculus [3]) of 13.2% and an inhibition in vivo at 200 mg/kg (Mus musculus [4]) of 36.3%. For the same compound, the inhibition in vivo at 100 mg/kg (Mus musculus [1]) was 61.2%, the inhibition in vivo at 200 mg/kg (Mus musculus [5]) was 38.6% and the inhibition in vivo at 200 mg/kg (Mus musculus [6]) was 29.6%. It also gave an inhibition in vivo at 200 mg/kg (Mus musculus [7]) of 23.4% and an inhibition in vivo at 100 mg/kg (Mus musculus [8]) of 26.9%.

With `Nc1nnc2c3ccccc3c(Oc3ccc(Br)cc3)nn12` the inhibition in vivo at 100 mg/kg (Mus musculus [1]) was 48.4%.

`Nc1nnc2c3ccccc3c(Oc3cccc(Cl)c3)nn12` showed an inhibition in vivo at 100 mg/kg (Mus musculus [1]) of 68.8%.

In the case of `CCCCCCCOc1nn2c(N)nnc2c2ccccc12`, the inhibition in vivo at 100 mg/kg (Mus musculus [1]) is reported as 65.7%.

`Nc1ccc(Oc2nn3c(N)nnc3c3ccccc23)cc1` showed an inhibition in vivo at 200 mg/kg (Mus musculus [2]) of 84.3%, an inhibition in vivo at 200 mg/kg (Mus musculus [3]) of 18.9% and an inhibition in vivo at 200 mg/kg (Mus musculus [4]) of 80.6%. The inhibition in vivo at 100 mg/kg (Mus musculus [1]) was 83%, the inhibition in vivo at 200 mg/kg (Mus musculus [5]) was 81.3% and the inhibition in vivo at 200 mg/kg (Mus musculus [6]) was 60.5%. For the same compound, the inhibition in vivo at 50 mg/kg (Mus musculus [9]) was 22.8%, the inhibition in vivo at 200 mg/kg (Mus musculus [7]) was 55.9% and the inhibition in vivo at 100 mg/kg (Mus musculus [8]) was 37.9%.

`CC(C)Oc1nn2c(N)nnc2c2ccccc12` gave an inhibition in vivo at 100 mg/kg (Mus musculus [1]) of 39.4%.

With `Nc1nnc2c3ccccc3c(Oc3ccc(F)cc3)nn12` the inhibition in vivo at 100 mg/kg (Mus musculus [1]) was 48.8%.

`CCCCCCCCOc1nn2c(N)nnc2c2ccccc12` showed an inhibition in vivo at 100 mg/kg (Mus musculus [1]) of 58%.

Work on `Nc1nnc2c3ccccc3c(Oc3ccccc3)nn12` yielded an inhibition in vivo at 100 mg/kg (Mus musculus [1]) of 55%.

With `Nc1nnc2c3ccccc3c(Oc3ccc(Cl)cc3)nn12` the inhibition in vivo at 100 mg/kg (Mus musculus [1]) was 75%.

`Cc1cccc(Oc2nn3c(N)nnc3c3ccccc23)c1` was tested, and the inhibition in vivo at 100 mg/kg (Mus musculus [1]) was 68%.

`Nc1nnc2c3ccccc3c(Oc3ccccc3Cl)nn12` gave an inhibition in vivo at 200 mg/kg (Mus musculus [2]) of 75%, an inhibition in vivo at 200 mg/kg (Mus musculus [3]) of 8.24% and an inhibition in vivo at 200 mg/kg (Mus musculus [4]) of 64.1%. For the same compound, the inhibition in vivo at 100 mg/kg (Mus musculus [1]) was 81.2%, the inhibition in vivo at 200 mg/kg (Mus musculus [5]) was 59% and the inhibition in vivo at 200 mg/kg (Mus musculus [6]) was 52.7%. The inhibition in vivo at 50 mg/kg (Mus musculus [9]) was 30.8%, the inhibition in vivo at 200 mg/kg (Mus musculus [7]) was 57.2% and the inhibition (Mus musculus [10]) was “Active”. It also gave an inhibition in vivo at 100 mg/kg (Mus musculus [8]) of 46.7%.

Work on `Cc1ccc(Oc2nn3c(N)nnc3c3ccccc23)cc1` yielded an inhibition in vivo at 100 mg/kg (Mus musculus [1]) of 52.7%.

`Nc1nnc2c3ccccc3c(Oc3ccc(Cl)cc3Cl)nn12` showed an inhibition in vivo at 100 mg/kg (Mus musculus [1]) of 40.4%.

`Cc1ccccc1Oc1nn2c(N)nnc2c2ccccc12` gave an inhibition in vivo at 100 mg/kg (Mus musculus [1]) of 68.3%.
